According to ChEMBL document CHEMBL1143879, “Identification of novel series of human CCR1 antagonists” (Bioorg Med Chem Lett, 2008):

Key:
[1] = biological target: T1, C-C chemokine receptor type 1 (Homo sapiens, UniProt P32246); experiment: Displacement of [125I]MIP1-alpha from human CCR1 receptor expressed in THP1 cells; assay type: cell-based, THP-1
T1 sequence (P32246 whole entry): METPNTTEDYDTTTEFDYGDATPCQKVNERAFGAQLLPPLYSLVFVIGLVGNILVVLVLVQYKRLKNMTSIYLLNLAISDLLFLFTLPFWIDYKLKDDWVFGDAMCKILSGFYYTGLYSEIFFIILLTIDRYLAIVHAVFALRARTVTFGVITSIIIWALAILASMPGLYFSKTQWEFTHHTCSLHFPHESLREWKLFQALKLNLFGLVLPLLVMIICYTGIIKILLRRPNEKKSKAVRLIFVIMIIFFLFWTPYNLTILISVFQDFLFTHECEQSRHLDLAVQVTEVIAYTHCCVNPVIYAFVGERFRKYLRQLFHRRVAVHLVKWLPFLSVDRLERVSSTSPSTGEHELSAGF
How it was run: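 THP-1 cells expressing CCR1, washed in PBS, at 5 × 10⁶/ml with compound or vehicle and 50 pM human [¹²⁵I]MIP-1α. Binding buffer: 50 mM Hepes pH 7.4, 5 mM MgCl₂, 1 mM CaCl₂, 0.5% BSA. Incubated 90 min at room temperature, then filtered on PEI-coated glass fibre and washed with buffer plus 0.5 M NaCl. Bound counts by scintillation. IC50, mean of triplicates in one experiment.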

[2] = biological target: T1, C-C chemokine receptor type 1; experiment: Antagonist activity at human CCR1 receptor expressed in THP1 cells assessed as human MIP-1-alpha-stimulated intracellular calcium level by FLIPR assay; assay type: functional, cell-based, THP-1
How it was run: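 THP-1 cells in RPMI-1640 at 2 × 10⁶/ml, mixed 1:1 with calcium dye buffer, loaded 30 min at 37 °C with 2.5 mM probenecid. Cells spun down, resuspended in RPMI-1640 with 0.1% BSA and plated at 1.5 × 10⁵/well with or without compound. Stimulated with 5 nM human MIP-1α; intracellular Ca²⁺ change read by FLIPR. IC50, mean of at least two independent experiments.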

Row | SMILES | IC50 [1] [nM] | IC50 [2] [nM]
1 | O=S(=O)(c1ccccc1Br)N1CCC[C@H](N2CCC(O)(c3ccc(Cl)cc3)CC2)C1 | 460 | 1300
2 | O=S(=O)(NCCCN1CCC(O)(c2ccc(Cl)cc2)CC1)c1ccc(F)cc1Cl | 360 | 100
3 | Cc1ccc(S(=O)(=O)NCCCN2CCC(O)(c3ccc(Cl)cc3)CC2)cc1 | 430 | 120
4 | Cc1cccc(Cl)c1S(=O)(=O)N1CCC(C)(N2CCC(O)(c3ccc(Cl)cc3)CC2)CC1 | 3570 | 2260
5 | CC1(N2CCC(O)(c3ccc(Cl)cc3)CC2)CCN(S(=O)(=O)c2ccccc2Cl)CC1 | 5150 | 2260
6 | O=S(=O)(NCCCN1CCC(O)(c2ccc(Cl)cc2)CC1)c1cccc(Cl)c1Cl | 510 | 350
7 | Cc1cccc(Cl)c1S(=O)(=O)N1CCC(N2CCC(O)(c3ccc(Cl)cc3)C2)CC1 (configuration not stated) | > 30000 | > 10000
8 | O=S(=O)(NCCCN1CCC(O)(c2ccc(Cl)cc2)CC1)c1cccc(Cl)c1 | 380 | 100
9 | O=S(=O)(c1ccccc1Cl)N1CCC(N2CCC(O)(c3ccc(F)cc3)CC2)CC1 | 1170 | 1250
10 | O=S(=O)(NCCCN1CCC(O)(c2ccc(Cl)cc2)CC1)c1cccc2ccccc12 | 680 | 180
11 | O=S(=O)(c1ccccc1Cl)N1CCC(N2CCC(O)(c3ccc(F)c(Cl)c3)CC2)CC1 | 510 | 590
12 | O=S(=O)(NCCCN1CCC(O)(c2ccc(Cl)cc2)CC1)c1ccc(Cl)c(Cl)c1 | 1850 | 2460
13 | O=S(=O)(NCCCN1CCC(O)(c2ccc(Cl)cc2)CC1)c1ccsc1 | 570 | 385
14 | COc1ccc(S(=O)(=O)NCCCN2CCC(O)(c3ccc(Cl)cc3)CC2)cc1 | 3880 | 830
15 | O=S(=O)(NCCCN1CCC(O)(c2ccc(Cl)cc2)CC1)c1ccccc1-c1ccsc1 | 350 | 110
16 | O=S(=O)(c1ccccc1Cl)N1CCC(N2CCC(O)(c3ccc(Br)cc3)CC2)CC1 | 440 | 180
17 | O=S(=O)(c1c(Cl)cccc1Cl)N1CCC(N2CCC(O)(c3ccc(Cl)cc3)CC2)CC1 | 420 | 420
18 | O=S(=O)(NCCCN1CCC(O)(c2ccc(Cl)cc2)CC1)c1ccc(C(F)(F)F)cc1 | 9400 | 2200
19 | O=S(=O)(c1ccccc1Br)N1CCC[C@@H](N2CCC(O)(c3ccc(Cl)cc3)CC2)C1 | 1400 | 1400

Row | SMILES | IC50 [1] [nM] | IC50 [2] [nM]
20 | O=S(=O)(NCCCN1CCC(O)(c2ccc(Cl)cc2)CC1)c1ccc(OC(F)(F)F)cc1 | 9000 | 3650
21 | O=S(=O)(NCCCN1CCC(O)(c2ccc(Cl)cc2)CC1)c1cc(Cl)cc(Cl)c1 | 780 | 1340
22 | O=S(=O)(c1ccc(Cl)c(Cl)c1Cl)N1CCC(N2CCC(O)(c3ccc(Cl)cc3)CC2)CC1 | 3600 | 670
23 | O=S(=O)(c1cccs1)N1CCC(N2CCC(O)(c3ccc(Cl)cc3)CC2)CC1 | 970 | 1020
24 | Cc1cccc(Cl)c1S(=O)(=O)NCCCN1CCC(O)(c2ccc(Cl)cc2)CC1 | 90 | 40
25 | O=S(=O)(NCCCN1CCC(O)(c2ccc(Cl)cc2)CC1)c1ccc(-c2ccccc2)cc1 | > 30000 | > 30000
26 | Cc1ccccc1S(=O)(=O)N1CCC(N2CCC(O)(c3ccc(Cl)cc3)CC2)CC1 | 500 | 180
27 | O=S(=O)(c1ccccc1Cl)N1CCC(N2CCC(O)(c3cc(F)c(F)c(F)c3)CC2)CC1 | 1330 | 2550
28 | O=S(=O)(c1ccccc1Cl)N1CCC[C@@H](N2CCC(O)(c3ccc(Cl)cc3)CC2)C1 | 1980 | 1290
29 | O=S(=O)(c1ccccc1Cl)N1CCC(N2CCC(O)(c3ccc(Oc4ccccc4)cc3)CC2)CC1 | > 10000 | > 10000
30 | O=S(=O)(NCCCN1CCC(O)(c2ccc(Cl)cc2)CC1)c1ccccc1OC(F)(F)F | 350 | 190
31 | N#CC1(c2ccc(Cl)cc2)CCN(C2CCN(S(=O)(=O)c3ccccc3Cl)CC2)CC1 | 1000 | –
32 | Cc1cccc(Cl)c1S(=O)(=O)N1CCC[C@@H](N2CCC(O)(c3ccc(Cl)cc3)CC2)C1 | 390 | 270
33 | COc1ccc(C2(O)CCN(C3CCN(S(=O)(=O)c4ccccc4Cl)CC3)CC2)cc1 | > 10000 | > 10000
34 | CC1CC(N2CCC(O)(c3ccc(Cl)cc3)CC2)CCN1S(=O)(=O)c1ccccc1Br (configuration not stated) | 220 | 120
35 | O=S(=O)(c1c(F)cc(F)cc1Br)N1CCC(N2CCC(O)(c3ccc(Cl)cc3)CC2)CC1 | 1120 | 330
36 | O=S(=O)(NCCCN1CCC(O)(c2ccc(Cl)cc2)CC1)c1ccccc1 | 300 | 90
37 | O=S(=O)(NCCCN1CCC(O)(c2ccc(Cl)cc2)CC1)c1c(Cl)cccc1Cl | 80 | 30
38 | O=S(=O)(NCCCN1CCC(O)(c2ccc(Cl)cc2)CC1)c1ccc(F)cc1 | 910 | 210

Row | SMILES | IC50 [1] [nM] | IC50 [2] [nM]
39 | Cc1ccccc1S(=O)(=O)NCCCN1CCC(O)(c2ccc(Cl)cc2)CC1 | 150 | 30
40 | O=S(=O)(NCCCN1CCC(O)(c2ccc(Cl)cc2)CC1)c1ccc(Cl)cc1Cl | 410 | 360
41 | O=S(=O)(NCCCN1CCC(O)(c2ccc(Cl)cc2)CC1)c1cc(Cl)ccc1Cl | 540 | 280
42 | CC(C)(C)c1ccc(C2(O)CCN(C3CCN(S(=O)(=O)c4ccccc4Cl)CC3)CC2)cc1 | > 10000 | > 10000
43 | O=S(=O)(c1ccccc1Cl)N1CCC(N2CCC(O)(c3ccc(Cl)c(Cl)c3)CC2)CC1 | 890 | 180
44 | CSc1ccc(C2(O)CCN(C3CCN(S(=O)(=O)c4ccccc4Cl)CC3)CC2)cc1 | > 10000 | 7980
45 | O=S(=O)(NCCCN1CCC(O)(c2ccc(Cl)cc2)CC1)c1ccc2ccccc2c1 | 1150 | 520
46 | O=S(=O)(NCCCN1CCC(O)(c2ccc(Cl)cc2)CC1)c1cccs1 | 160 | 70
47 | CC1(N2CCC(O)(c3ccc(Cl)cc3)CC2)CCN(S(=O)(=O)c2cccs2)CC1 | > 10000 | 7330
48 | O=S(=O)(NCCCN1CCC(O)(c2ccc(Cl)cc2)CC1)c1ccccc1Cl | 110 | 40
49 | Cc1cccc(Cl)c1S(=O)(=O)N1CCC[C@H](N2CCC(O)(c3ccc(Cl)cc3)CC2)C1 | 430 | 480
50 | O=S(=O)(c1ccccc1Cl)N1CCC(N2CCC(O)(c3ccc(-c4ccccc4)cc3)CC2)CC1 | > 10000 | > 10000
51 | CC1CC(N2CCC(O)(c3ccc(Cl)cc3)CC2)CCN1S(=O)(=O)c1ccccc1Cl (configuration not stated) | 320 | 280
52 | O=S(=O)(c1ccccc1Cl)N1CCC(N2CCC(O)(c3ccc(Cl)cc3)C2)CC1 (configuration not stated) | > 30000 | > 10000
53 | N#CC1(c2ccc(Cl)cc2)CCN(CCCNS(=O)(=O)c2ccccc2Cl)CC1 | 600 | –
54 | O=S(=O)(NCCCN1CCC(O)(c2ccc(Cl)cc2)CC1)c1ccccc1C(F)(F)F | 250 | 50
55 | O=S(=O)(NCCCN1CCC(O)(c2ccc(Cl)cc2)CC1)c1ccccc1Br | 140 | 170
56 | O=S(=O)(c1ccccc1Cl)N1CCC[C@H](N2CCC(O)(c3ccc(Cl)cc3)CC2)C1 | 1900 | 2040
57 | O=S(=O)(c1ccccc1Cl)N1CCC(N2CCCC(O)(c3ccc(Cl)cc3)CC2)CC1 (configuration not stated) | 400 | 130
